These results are taken from ChEMBL document CHEMBL3526115, “Differences in the pharmacokinetics of 4-amino-3-chlorophenyl hydrogen sulfate, a metabolite of resatorvid, in rats and dogs” (Drug Metab Dispos, 2012).

The nature of data set [1]: AUC infinity in Beagle dog at 0.5 mg/kg, iv administered as bolus dose by HPLC-based liquid scintillation counting analysis. The format is ADME, organism-based, Canis lupus familiaris. Further details: time infinity, dose 0.5 mg/kg, route intravenous. The settings on record: plasma. A digest of the protocol: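 Male beagles (7.4–10.0 kg) got a single IV injection of [14C]M-III in saline (2.5 mg/ml), 0.5 mg–1.0 MBq/kg. Cephalic-vein blood was taken from 5 min to 168 h and spun for heparinized plasma. Plasma was deproteinized with acetonitrile, run on reverse-phase HPLC and collected as 1-min fractions counted by LSC. AUCinf = AUClast + Clast/kel; n = 3.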

The nature of data set [2]: Drug uptake in Beagle dog plasma at 0.5 mg/kg, iv administered as bolus dose after 5 mins by HPLC-based liquid scintillation counting analysis. The format is ADME, organism-based, Canis lupus familiaris. Further details: dose 0.5 mg/kg, route intravenous. An outline of the steps:
(§1)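 [14C]M-III in saline given as a single iv bolus at 0.5 mg/kg to male rats (tail-vein blood, 5 min–24 h) or male beagle dogs (cephalic-vein blood, 5 min–168 h). Heparinized plasma counted for radioactivity; M-III quantified by HPLC with fraction collection and liquid scintillation counting. C5 min read directly; terminal t1/2 by linear regression, kel = ln2/t1/2, Vd = dose/back-extrapolated C0, CLtot = dose/AUCinf. Mean ± S.D., n = 3.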

A short description of data set [3]: Elimination rate constant in Crj:CD(SD)IGS rat at 0.5 mg/kg, iv administered as bolus dose by HPLC-based liquid scintillation counting analysis. The format is ADME, organism-based. The settings on record: in vivo. Further details: dose 0.5 mg/kg, route intravenous. A digest of the protocol:
as §1

The test system of data set [4] is Rattus norvegicus. The data set can be described thus: Intrinsic total body clearance in Crj:CD(SD)IGS rat at 0.125 mg/hr, iv administered as continuous infusion by HPLC based liquid scintillation counting analysis in presence of 31 mg/hr/kg probenecid. The format is ADME, organism-based. The note with it: in vivo. A digest of the protocol:
(§2)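 Rats received a continuous iv infusion of [14C]M-III at 0.125 mg/rat/h, with probenecid co-infused at 16, 31 or 62 mg/h/kg or vehicle alone, for 5 h. Arterial plasma was sampled during infusion. CLtot = infusion rate / steady-state plasma M-III (120–180 min). Unbound fraction was measured by ultrafiltration of 5-h plasma (10,000 MWCO, 1500g, 37°C, 10 min). CLint = CLtot / unbound ratio.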

Data set [5] can be described thus: Terminal half life in Beagle dog at 0.5 mg/kg, iv administered as bolus dose by HPLC-based liquid scintillation counting analysis. The format is ADME, organism-based, Canis lupus familiaris. Further details: dose 0.5 mg/kg, route intravenous. The note with it: in vivo, read-out: beta t1/2 (converted). A digest of the protocol: as §1
Data set [6] is described as follows: Unbound fraction in Crj:CD(SD)IGS rat plasma at 0.125 mg/hr, iv administered as continuous infusion by ultrafiltration method in presence of 31 mg/hr/kg probenecid. The format is ADME, organism-based. The note with it: with probenecid 31 mg/hr/kg. A digest of the protocol:
as §2

A short description of data set [7]: Unbound fraction in Crj:CD(SD)IGS rat plasma at 0.125 mg/hr, iv administered as continuous infusion by ultrafiltration method in presence of 16 mg/hr/kg probenecid. The settings on record: with probenecid 16 mg/hr/kg. The format is ADME, organism-based. An outline of the steps:
as §2

Data set [8] is described as follows: Total body clearance in Beagle dog at 0.5 mg/kg, iv administered as bolus dose by HPLC-based liquid scintillation counting analysis. The settings on record: in vivo. Further details: dose 0.5 mg/kg, route intravenous. The format is ADME, organism-based, Canis lupus familiaris. A digest of the protocol: as §1
Data set [9] concerns Rattus norvegicus. The experiment in a line: Intrinsic total body clearance in Crj:CD(SD)IGS rat at 0.125 mg/hr, iv administered as continuous infusion by HPLC based liquid scintillation counting analysis in presence of 16 mg/hr/kg probenecid. The settings on record: in vivo. The format is ADME, organism-based. An outline of the steps:
as §2

The nature of data set [10]: Drug excretion in Crj:CD(SD)IGS rat feces assessed as excretion ratio of [14C] at 0.5 mg/kg, iv administered as bolus dose measured from 0 to 24 hrs by HPLC-based liquid scintillation counting analysis. The format is ADME, organism-based. Further details: dose 0.5 mg/kg, route intravenous. The settings on record: in vivo. A digest of the protocol: (§3)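 Male rats in metabolic cages with urine/feces separator, or beagle dogs, after a 0.5 mg/kg iv bolus of [14C]M-III in saline. Radioactivity in urine and feces collected 0–24 h (rats) or 0–168 h (dogs) was counted and expressed as percent of dose. Mean ± S.D., n = 3.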

Data set [11] is described as follows: Ratio of drug level in kidney medulla to plasma in Beagle dog at 0.5 mg/kg, iv administered as bolus dose by HPLC-based liquid scintillation counting analysis. Further details: dose 0.5 mg/kg, route intravenous. The format is ADME, organism-based, Canis lupus familiaris. An outline of the steps: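 Rats received [14C]M-III in saline by continuous jugular-vein infusion for 4 h (0.5 mg/rat/h per methods; 0.25 mg/h in legend), then aortic blood and kidneys were collected. Dogs received a 0.5 mg/kg iv bolus, with blood and kidneys (cortex and medulla separated) collected at 24 h. 14C was measured in tissue homogenates and plasma as a tissue/plasma ratio. Rat n = 3, dog n = 2.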

Data set [12] is described as follows: Total body clearance in Crj:CD(SD)IGS rat at 0.125 mg/hr, iv administered as continuous infusion by HPLC based liquid scintillation counting analysis in presence of 31 mg/hr/kg probenecid. The note with it: in vivo, with probenecid 31 mg/hr/kg. The format is ADME, organism-based. A digest of the protocol: as §2
Data set [13] can be described thus: Terminal half life in Crj:CD(SD)IGS rat at 0.5 mg/kg, iv administered as bolus dose by HPLC-based liquid scintillation counting analysis. The note with it: in vivo, read-out: beta t1/2 (converted). Further details: dose 0.5 mg/kg, route intravenous. The format is ADME, organism-based. A digest of the protocol: as §1
Data set [14] is described as follows: Total body clearance in Crj:CD(SD)IGS rat at 0.125 mg/hr, iv administered as continuous infusion by HPLC based liquid scintillation counting analysis. The format is ADME, organism-based. The settings on record: in vivo. A digest of the protocol:
as §2

Data set [15] in a line: Drug excretion in Beagle dog urine assessed as excretion ratio of [14C] at 0.5 mg/kg, iv administered as bolus dose measured from 0 to 168 hrs by HPLC-based liquid scintillation counting analysis. The format is ADME, organism-based, Canis lupus familiaris. Further details: dose 0.5 mg/kg, route intravenous. The note with it: in vivo. An outline of the steps: as §3
A short description of data set [16]: In vivo plasma protein binding in Crj:CD(SD)IGS rat at 0.125 mg/hr, iv administered as continuous infusion by ultrafiltration method in presence of 62 mg/hr/kg probenecid. The format is ADME, organism-based. The note with it: with probenecid 62 mg/hr/kg, read-out: PPB (converted). An outline of the steps:
as §2

A short description of data set [17]: In vitro plasma protein binding in rat at 0.5 ug/ml by ultrafiltration method. The note with it: read-out: PPB (converted). The format is ADME, cell-free. An outline of the steps: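 [14C]M-III in saline was added to rat or dog plasma at final 0.5, 5 and 50 µg/ml. Plasma was ultrafiltered by centrifugation at 1500g and 37°C for 10 min, and 14C was measured in plasma and filtrate. Mean ± S.D., n = 3.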

Data set [18] can be described thus: Drug recovery in Crj:CD(SD)IGS rat urine at 0.5 mg/kg, iv administered as bolus dose measured from 0 to 24 hrs by HPLC analysis. The format is ADME, organism-based. Further details: dose 0.5 mg/kg, route intravenous. The settings on record: read-out: Drug recovery. An outline of the steps: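 After a 0.5 mg/kg iv bolus of [14C]M-III, urine was collected 0–24 h (rat) or 0–168 h (dog) and injected directly onto HPLC with fraction collection and scintillation counting. M-III in urine was derived from the urinary 14C excretion ratio and the [14C]M-III composition. CLrenal = urinary M-III amount / AUC0–24 h (rat) or AUC0–168 h (dog). Unbound CLrenal = CLrenal / free fraction.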

Data set [19] in a line: Total body clearance in Crj:CD(SD)IGS rat at 0.125 mg/hr, iv administered as continuous infusion by HPLC based liquid scintillation counting analysis in presence of 62 mg/hr/kg probenecid. The format is ADME, organism-based. The settings on record: in vivo, with probenecid 62 mg/hr/kg. A digest of the protocol:
as §2

Data set [20] in a line: Elimination rate constant in Beagle dog at 0.5 mg/kg, iv administered as bolus dose by HPLC-based liquid scintillation counting analysis. The format is ADME, organism-based, Canis lupus familiaris. Further details: dose 0.5 mg/kg, route intravenous. The settings on record: in vivo. A digest of the protocol: as §1
Data set [21] can be described thus: Apparent volume of distribution in Beagle dog at 0.5 mg/kg, iv administered as bolus dose by HPLC-based liquid scintillation counting analysis. The format is ADME, organism-based, Canis lupus familiaris. Further details: dose 0.5 mg/kg, route intravenous. The note with it: in vivo, read-out: Vd(app). An outline of the steps:
as §1

In turn, `N[14c]1[14cH][14cH][14c](OS(=O)(=O)O)[14cH][14c]1Cl` showed an AUC(0-inf) in data set [1] of 596 µg·h/mL. For the same compound, in data set [2], the concentration at 5 min turned out to be 4690 ng/mL. Further, the figures for the k el in data set [3] and in data set [20] were 5.11e-05 s⁻¹ and 1.68e-06 s⁻¹, respectively. In addition, the CL with Rattus norvegicus [4] came out at 11.9 mL/min/kg; in the data set on Rattus norvegicus [9], 53.83 mL/min/kg. Further, the half-life is 120 h in data set [5] and 4.1 h in data set [13]. For the same compound, the results for the fraction unbound in data set [6], in data set [7] and in data set [16] were 0.197, 0.078 and 0.184, respectively. For the same compound, the clearance was 0.0147 mL/min/kg in data set [8], 2.35 mL/min/kg in data set [12], 11.4 mL/min/kg in data set [14] and 1.83 mL/min/kg in data set [19]. In addition, the Drug excretion in data set [10] amounted to 10.3%; in [15], 44.6%. For the same compound, the Kp in data set [11] came out at 0.2. In addition, the fraction unbound at 0.5 ug/ml in [17] was 0.075. Also, the dose excreted in data set [18] amounted to 76.9%. In addition, in [21], the Vd came out at 0.0989 L/kg.

Usually AUC(0-inf) stands for the area under the concentration-time curve extrapolated to infinity. Low values mean low exposure, high ones high exposure. For orientation: clearance means the rate of elimination divided by the concentration. One may read the Kp as tissue or fluid exposure divided by exposure in the circulation.
